Measurements as given in ChEMBL document CHEMBL1145834, “Novel selective hindlimb vasodilators: synthesis and biological activity of 1-acyl-4-aminopiperidine derivatives” (2003).

Experiments:
Assay type in all cases: functional, Canis lupus familiaris
[1] = organism: Canis familiaris; experiment: Vasodilatory activity (at 100 nmol) relative to nifedipine (at 10 nmol) by coronary artery blood flow (CBF) in isolated blood perfused canine heart preparations.
How it was run: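 The canine heart was isolated after pentobarbital (30 mg/kg iv), heparin (500 U/kg) and exsanguination. A septum–papillary muscle preparation was perfused with donor-dog blood via the anterior septal artery at constant 100 mmHg. It was preloaded to 2 g and paced at 120/min with 5 ms pulses at 1.2× threshold. Septal artery flow was read by electromagnetic flowmeter as CBF, and drugs were given intra-arterially. Ratio = effect of test compound (100 nmol) / effect of nifedipine (10 nmol). Means ± SE, n = 3 or 1.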

[2] = organism: Canis familiaris; experiment: Vasodilatory activity (at 10 nmol) relative to nifedipine (at 1 nmol) by femoral artery blood flow (FBF) in autoperfused canine femoral artery preparations.
How it was run: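 Dogs were anesthetized with pentobarbital (30 mg/kg iv, then 4 mg/kg/h infusion) and heparinized (700 U/kg, then 100 U/kg/h). The right femoral artery was autoperfused with carotid blood at 90 mL/min by pump. Flow was read by electromagnetic flowmeter in the circuit, and drugs were given intra-arterially by microsyringe. Ratio = effect of test compound (10 nmol) / effect of nifedipine (1 nmol). Means ± SE, n = 3 or 1.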

[3] = system: Canis familiaris; experiment: Cardiovascular effect upon coronary artery blood flow(CBF) in anesthetized open-chest dogs at a dose of 10 ug/ kg administered intravenously
How it was run: (§1)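 Mongrel dogs anesthetized with pentobarbital sodium 30 mg/kg, open chest. Parameters allowed to stabilize, then drug given as single 10 μg/kg iv dose via femoral vein cannula. FBF and CBF expressed as % change from predose value; BP as change from predose value. Means ± SE, n = 3.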

[4] = system: Canis familiaris; experiment: Cardiovascular effect upon blood pressure(BP) in anesthetized open-chest dogs at a dose of 10 ug/ kg administered intravenously; how it was run: as §1
[5] = system: Canis familiaris; experiment: Cardiovascular effect upon femoral artery blood flow(FBF) in anesthetized open-chest dogs at a dose of 10 ug/ kg administered intravenously; how it was run: as §1

| Compound | CBF Ratio [1] | FBF Ratio [2] | CBF % change [3] | BP [4] | FBF % change [5] | CBF Ratio [3] | FBF Ratio [5] |
| --- | --- | --- | --- | --- | --- | --- | --- |
| CCC(=O)Nc1c(C)cc(C(=O)N2CCC(N(C)CCc3ccccc3)CC2)cc1[N+](=O)[O-] | 0.09 | 0.24 | – | – | – | – | – |
| CCc1cc(C(=O)N2CCC(N(C)CCc3ccccc3)CC2)cc2c1NC(=O)CC2.O=C(O)C(=O)O | 0.18 | 1.07 | 15 | -26 mmHg | 54 | – | – |
| Cc1cc2c(cc1C(=O)N1CCC(N(C)CCc3ccccc3)CC1)CCC(=O)N2.O=C(O)C(=O)O | 0.02 | 3.01 | 11 | -13 mmHg | 41 | – | – |
| CCc1cc(C(=O)N2CCC(N(C)CCc3ccccc3)CC2)cc2ccc(O)nc12.O=C(O)C(=O)O | 0.18 | 0.96 | 26 | -22 mmHg | 78 | – | – |
| COc1cc2nc(O)ccc2cc1C(=O)N1CCC(N(C)CCc2ccccc2)CC1 | 0.04 | 1.07 | 7 | -9 mmHg | 26 | – | – |
| CN(CCc1ccccc1)C1CCN(C(=O)c2cc3c(c([N+](=O)[O-])c2)NC(=O)CC3)CC1 | 0.28 | 0.68 | – | – | – | – | – |
| CN(CCc1ccccc1)C1CCN(C(=O)c2ccc3c(c2)NC(=O)CC3)CC1 | 0.07 | 0.19 | – | – | – | – | – |
| CCC(=O)Nc1ccc(C(=O)N2CCC(N(C)CCc3ccccc3)CC2)cc1 | 0.02 | 1.23 | 5 | -7 mmHg | 38 | – | – |
| CCC(=O)Nc1cc(C)c(C(=O)N2CCC(N(C)CCc3ccccc3)CC2)cc1C.Cl | 0 | 0.49 | – | – | – | – | – |
| CN(CCc1ccccc1)C1CCN(C(=O)C2CC(=O)Nc3ccccc32)CC1.Cl (stereo not drawn) | 0.01 | 0.85 | 13 | -15 mmHg | 101 | – | – |
| CN(CCc1ccccc1)C1CCN(C(=O)c2cccc3c2NC(=O)CC3)CC1.Cl | 0.09 | 0.62 | – | – | – | – | – |
| CCC(=O)Nc1c(C)cc(C(=O)N2CCC(N(C)CCc3ccccc3)CC2)cc1OC.Cl | 0 | 0.7 | – | -14 mmHg | – | 11 | 48 |
| Cc1cc(C(=O)N2CCC(N(C)CCc3ccccc3)CC2)cc2c1NC(=O)CC2.Cl | 0.14 | 0.67 | 13 | -26 mmHg | 32 | – | – |
| CCC(=O)Nc1ccc(C(=O)N2CCC(N(C)CCc3ccccc3)CC2)c(C)c1C.Cl | 0 | 0.43 | – | – | – | – | – |
| CN(CCc1ccccc1)C1CCN(C(=O)c2ccc3c(c2)CCC(=O)N3)CC1.Cl | 0 | 1.64 | 11 | -9 mmHg | 38 | – | – |
| CN(CCc1ccccc1)C1CCN(C(=O)c2cccc3nc(O)ccc23)CC1.Cl | 0.01 | 0.32 | – | – | – | – | – |
| CC(C)c1cc(C(=O)N2CCC(N(C)CCc3ccccc3)CC2)cc2c1NC(=O)CC2.Cl | 0.25 | 1.13 | 15 | -19 mmHg | 73 | – | – |
| COc1cc(C(=O)N2CCC(N(C)CCc3ccccc3)CC2)cc2ccc(O)nc12.Cl | 0.04 | 1.36 | 10 | -10 mmHg | 55 | – | – |
| CCC(=O)Nc1ccc(C(=O)N2CCC(N(C)CCc3ccccc3)CC2)cc1Cl.Cl | 0.16 | 1.71 | – | – | – | – | – |
| CCC(=O)Nc1c(C)cc(C(=O)N2CCC(N(C)CCc3ccccc3)CC2)cc1Cl.Cl | 0.08 | 0.1 | – | – | – | – | – |
| CCC(=O)Nc1ccc(C(=O)N2CCC(N(C)CCc3ccccc3)CC2)cc1[N+](=O)[O-].Cl | 0.26 | 0.29 | – | – | – | – | – |
| CCCc1cc(C(=O)N2CCC(N(C)CCc3ccccc3)CC2)cc2ccc(O)nc12.Cl | 0.35 | 1.61 | 8 | -22 mmHg | 67 | – | – |
| CN(CCc1ccccc1)C1CCN(C(=O)c2cc([N+](=O)[O-])c3nc(O)ccc3c2)CC1.Cl | 1.15 | 1.6 | 9 | -21 mmHg | 32 | – | – |
| COc1cc2c(cc1C(=O)N1CCC(N(C)CCc3ccccc3)CC1)CCC(=O)N2.Cl | 0 | 1.98 | 8 | -8 mmHg | 26 | – | – |
| COC(=O)C1=C(C)NC(C)=C(C(=O)OC)C1c1ccccc1[N+](=O)[O-] [NIFEDIPINE] | – | – | 104 | -37 mmHg | -28 | – | – |
